Data set [1] concerns L1210. The data set can be described thus: Compound was evaluated for the inhibition of DNA synthesis in leukemia L1210 cells. The data set is classed as functional. Conditions: Mus musculus, read-out: ED50 (the source's name). In short, it runs like this: (§1)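 Actively growing L1210 cells exposed to drug for 3 h; drug dissolved first in Me₂SO, final 1% Me₂SO. Read-out is incorporation of [³H]thymidine into DNA or [³H]uridine into RNA. ED50 is the concentration giving 50% inhibition.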

Data set [2] relates to L1210. The data set can be described thus: Compound was evaluated for the inhibition of RNA synthesis in leukemia L1210 cells. The format is functional. The conditions noted are these: Mus musculus, read-out: ED50 (the source's name). The method, boiled down:
as §1

Data set [3] can be described thus: Compound was evaluated for the change in Tm of isolated helical DNA in solution. The data set is classed as ADME. The method, boiled down: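 Thermal denaturation of calf thymus DNA, 5.2 × 10⁻⁵ M (P), with drug at 5.2 × 10⁻⁶ M, in 0.01 M phosphate buffer pH 7 with EDTA and 5% Me₂SO. ΔTm = Tm of DNA–drug complex minus Tm of DNA alone.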
Data set [4] deals with HeLa. Description: (§2) Compound was evaluated for the inhibition of colony formation in HeLa cells. The data set is classed as functional, Mus musculus. The conditions noted are these: Homo sapiens, read-out: ID50 (the source's name). The method, boiled down: (§3)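 Exponentially growing HeLa cells exposed to drug for 24 h, then plated at 50 cells/mL in drug-free medium. Colonies grown 7–10 days at 37 °C in humidified 95:5 air/CO₂, then scored. ID50 is the concentration giving 50% inhibition of colony growth.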

The species named for data set [5] is Mus musculus. Description: Compound was evaluated for the antitumor efficacy at optimal dose against P388 in mice. The format is functional. The method, boiled down: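 Mice given 10⁶ P388 leukemia cells ip on day 0, then dosed ip on day 1 at the optimal dose. Efficacy expressed as % T/C, the mean survival time of treated over control mice; ≥120% counts as active.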

Data set [6] has as its system P388. Description: Compound was evaluated for the growth inhibition of P388/S, cells. The conditions noted are these: Mus musculus. The format is functional, cell-based. The method, boiled down:
(§4)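 Growth of P388/S cells, the routine screening line, and of the P388/ADR resistant subline measured after 48-h drug exposure. IC50 is the concentration giving 50% growth inhibition.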

A short description of data set [7]: Partition coefficient in octanol-phosphate buffer at pH 7.4. The format is physicochemical. The method, boiled down: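 Drug partitioned between octanol and phosphate buffer pH 7.4. Concentrations in each phase measured by UV absorbance; log P is the log of organic-phase over aqueous-phase concentration.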
For data set [8], the system named is HeLa. The data set is described as §2. The format is functional. The conditions noted are these: Homo sapiens, read-out: ID50 (the source's name). The method, boiled down: as §3
The test system of data set [9] is P388/ADR. The data set can be described thus: Compound was evaluated for the growth inhibition of P388/ADR cells. The data set is classed as functional, cell-based. Conditions: Mus musculus. The method, boiled down:
as §4

A short description of data set [10]: Resistance index was measured as ratio of IC50 of P388/ADR to that of P388/S.
Data set [11] in a line: Compound was evaluated for the percentage of hydrolysis product formed at pH of 2. The format is ADME. The conditions noted are these: pH 2. The method, boiled down:
(§5)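 Stock solutions at 0.6 mg/mL in CH3CN (or CH3OH) were diluted 1:1 with phosphate buffer (pH 7), citrate buffer (pH 4) or 0.1 N HCl-KCl (pH 2). They were held at 23 °C for 22 h, then analysed by reverse-phase HPLC in 0.1 M NaH2PO4-CH3CN (75:25) with 254 nm absorbance. Each value is the amount detected at that time divided by the total detected at start.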

Data set [12] is described as follows: Compound was evaluated for the percentage of hydrolysis product formed at pH of 4. The format is ADME. Conditions: pH 4. In short, it runs like this:
as §5

Data set [13] in a line: Compound was evaluated for the overall absorbance loss at pH of 2. The data set is classed as ADME. Conditions: pH 2. In short, it runs like this:
as §5

The nature of data set [14]: Compound was evaluated for the overall absorbance loss at pH of 4. The conditions noted are these: pH 4. The format is ADME. The method, boiled down: as §5
The nature of data set [15]: Compound was evaluated for the overall absorbance loss at pH of 7. The conditions noted are these: pH 7. The format is ADME. The method, boiled down:
as §5

The nature of data set [16]: Compound was evaluated for its stability after 22 hr in solution at pH of 2. The format is physicochemical. The conditions noted are these: pH 2, read-out: Recovery. In short, it runs like this:
as §5

Data set [17] in a line: Compound was evaluated for its stability after 22 hr in solution at pH of 4. The format is physicochemical. The conditions noted are these: pH 4, read-out: Recovery. The method, boiled down: as §5
A short description of data set [18]: Compound was evaluated for its stability after 22 hr in solution at pH of 7. Conditions: pH 7, read-out: Recovery. The data set is classed as physicochemical. In short, it runs like this: as §5
Data set [19] is described as follows: Compound was evaluated for the percentage of hydrolysis product formed at pH of 7. The format is ADME. The conditions noted are these: pH 7. In short, it runs like this:
as §5

The nature of data set [20]: Compound was evaluated for the percentage of hydrolysis of compound 2 formed at pH of 2. The data set is classed as ADME. The conditions noted are these: pH 2. In short, it runs like this:
as §5

Data set [21] in a line: Compound was evaluated for the percentage of hydrolysis of compound 2 formed at pH of 4. The data set is classed as ADME. The conditions noted are these: pH 4. In short, it runs like this: as §5
A short description of data set [22]: Compound was evaluated for the percentage of hydrolysis of compound 2 formed at pH of 7. The data set is classed as ADME. The conditions noted are these: pH 7. In short, it runs like this: as §5
Data set [23] in a line: Compound was evaluated for the percentage of hydrolysis product (aglycon) formed at pH of 2. The format is ADME. The conditions noted are these: pH 2. In short, it runs like this:
as §5

Data set [24] can be described thus: Compound was evaluated for the percentage of hydrolysis product (aglycon) formed at pH of 4. The format is ADME. Conditions: pH 4. The method, boiled down:
as §5

Data set [25] in a line: Compound was evaluated for the percentage of hydrolysis product (aglycon) formed at pH of 7. The data set is classed as ADME. Conditions: pH 7. The method, boiled down:
as §5

Data set [26] has as its system P388/S. The data set can be described thus: Compound was evaluated for the growth inhibition of P388/S cells. The data set is classed as functional, cell-based. The conditions noted are these: Mus musculus. In short, it runs like this: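 P388/S is the sensitive line routinely used in screening. Cells were exposed to drug for 48 h before IC50 was determined.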

In brackets after ≈: the same amount, converted by molar mass. Several values for one entry are separate records, joined by “and”; a condition that tells them apart may be missing. Equal values may be shown once. Bounds are passed on as bounds.

Regarding `COc1cccc2c1C(=O)c1c(O)c3c(c(O)c1C2=O)C[C@@](O)(C(=O)CO)C[C@@H]3OC1CC2C(OC(CO)N2CCO)C(C)O1` (stereo partly specified), the EC50 is 650 nM in data set [1] and 120 nM in [2].
A word on the T/C: it is the result in the treated group divided by that in the control group, in per cent. Take `COc1cccc2c1C(=O)c1c(O)c3c(c(O)c1C2=O)C[C@@](O)(C(=O)CO)C[C@@H]3O[C@H]1C[C@H](N)[C@H](O)[C@H](C)O1` [DOXORUBICIN]: the “Change in Tm” value in data set [3] is 12.8. Besides, the values for the IC50 in data set [4] and in data set [6] were 0.019 µg/mL (≈ 0.035 µM) and 68 nM, respectively. In addition, the EC50 in data set [1] was 1600 nM; in data set [2], 580 nM. Moreover, the T/C in [5] is 182% and 273%.
One may read the logD as lipophilicity at a set pH, counting ionised and neutral species. Read a low logD as lower lipophilicity. In turn, `COc1cccc2c1C(=O)c1c(O)c3c(c(O)c1C2=O)C[C@@](O)(C(=O)CO)C[C@@H]3OC1CC(NCCO)C(O)C(C)O1` (stereo partly specified) displayed a logD in [7] of 0.19. The “Change in Tm” value in data set [3] was 10.7. Moreover, the IC50 was determined as 0.031 µg/mL (≈ 0.0528 µM) in data set [8], 3.9 µM in [9] and 230 nM in data set [6]. Moreover, the values for the EC50 in data set [1] and in [2] were 5200 nM and 810 nM, respectively. The T/C in [5] is 157% and 205%. The Ratio in data set [10] came to 17.
Consider `COc1cccc2c1C(=O)c1c(O)c3c(c(O)c1C2=O)C[C@@](O)(C(=O)CO)C[C@@H]3OC1CC(N2CCOCC2)C(O)C(C)O1` (stereo partly specified), for which the Hydrolysis in data set [11], in data set [12] and in data set [19] was < 1% in each case. Moreover, the values for the Absorbance in data set [13], in [14] and in data set [15] were 4%, 12% and 4%, respectively. In addition, the remaining at 22 h in data set [16] is 96%; in data set [17], 88%; in [18], 90%.
As to `COc1cccc2c1C(=O)c1c(O)c3c(c(O)c1C2=O)C[C@@](O)(C(=O)CO)C[C@@H]3OC1CC(N2CCOCC2C#N)C(O)C(C)O1` (stereo partly specified), the Hydrolysis in data set [20] is reported as 7%; in [21], 8%; in [22], 0.8%; in [23], 8%; in data set [24], 0.1%; in [25] it was 0.3%. In addition, the results for the Absorbance in data set [13], in data set [14] and in data set [15] were 67%, 37% and 17%, respectively. In data set [16], the remaining at 22 h worked out at 10%. Also, the “Change in Tm” value in data set [3] was 8.7. Also, the EC50 in [1] came to 3 nM; in [2], 0.53 nM. For the same molecule, the T/C in data set [5] was 262% and 233%. The molecule also returned an IC50 in data set [26] of 0.16 nM.

For the origin of these results see ChEMBL document CHEMBL1123258 (J Med Chem, 1986).
